Test results as given in ChEMBL document CHEMBL1155078, “From phenothiazine to 3-phenyl-1,4-benzothiazine derivatives as inhibitors of the Staphylococcus aureus NorA multidrug efflux pump” (J Med Chem, 2008).
Values after ≈ are worked out from the molar mass of the structure shown. Each block holds one molecule with its values, some of them ahead of it. Active and inactive are the calls of the source. The rule behind the calls is not given here.

Key:
Staphylococcus aureus [1] = assay: Antibacterial activity against wild type Staphylococcus aureus ATCC 25923 by microdilution technique; format: functional
Procedure, shortened: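 MICs determined in duplicate by broth microdilution following CLSI guidelines.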

[2] = target: T1, Quinolone resistance protein NorA (Staphylococcus aureus) (UniProt P0A0J7); assay: Inhibition of NorA pump-mediated ethidium bromide efflux in Staphylococcus aureus K1199B at 50 uM by fluorimetric analysis
T1 sequence (whole entry): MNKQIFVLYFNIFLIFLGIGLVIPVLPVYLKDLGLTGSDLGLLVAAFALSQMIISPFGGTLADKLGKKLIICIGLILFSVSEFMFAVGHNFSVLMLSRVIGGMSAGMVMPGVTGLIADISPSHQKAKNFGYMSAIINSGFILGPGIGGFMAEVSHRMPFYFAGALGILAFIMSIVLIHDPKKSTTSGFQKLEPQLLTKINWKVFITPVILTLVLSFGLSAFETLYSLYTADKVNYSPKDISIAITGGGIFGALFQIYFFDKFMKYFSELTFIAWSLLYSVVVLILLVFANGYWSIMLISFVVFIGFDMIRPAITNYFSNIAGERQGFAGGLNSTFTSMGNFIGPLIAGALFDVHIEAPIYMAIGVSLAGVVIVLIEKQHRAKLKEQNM
Procedure, shortened: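 Loss of ethidium bromide from norA-overexpressing S. aureus SA-1199B measured fluorometrically with test agent at 50 µM. Run in duplicate; read-out is the mean total efflux over a 5 min time course.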

[3] = Lipophilicity, log P of the compound; format: physicochemical; conditions: octanol/water
[4] = target: T1, Quinolone resistance protein NorA (Staphylococcus aureus); assay: Inhibition of NorA overexpressing Staphylococcus aureus K2378 assessed as fold reduction of ciprofloxacin MIC at 25 ug/mL by microdilution technique
Procedure, shortened: (§1)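 Ciprofloxacin MICs were measured in duplicate by broth microdilution following CLSI guidelines. They were determined alone and with scalar dilutions of freshly prepared test compound, which was added at the fixed concentration stated in the line. The result is the fold decrease in the ciprofloxacin MIC when compound is present.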

[5] = target: T1, Quinolone resistance protein NorA (Staphylococcus aureus); assay: Inhibition of NorA deficient Staphylococcus aureus K1902 assessed as fold reduction of ciprofloxacin MIC at 25 ug/mL by microdilution technique
Staphylococcus aureus [6] = assay: Antibacterial activity against Staphylococcus aureus K1199B at 50 uM by microdilution technique; format: functional, organism-based
[7] = target: T1, Quinolone resistance protein NorA (Staphylococcus aureus); assay: Inhibition of NorA in Staphylococcus aureus ATCC 25923 assessed as fold reduction of ciprofloxacin MIC at 25 ug/mL by microdilution technique; procedure, shortened: as §1
[8] = target: T1, Quinolone resistance protein NorA (Staphylococcus aureus); assay: Inhibition of NorA overexpressing Staphylococcus aureus K2378 assessed as fold reduction of ciprofloxacin MIC at 6.25 ug/mL by microdilution technique; procedure, shortened: as §1
[9] = target: T1, Quinolone resistance protein NorA (Staphylococcus aureus); assay: Inhibition of NorA overexpressing Staphylococcus aureus K2378 assessed as fold reduction of ciprofloxacin MIC at 12.5 ug/mL by microdilution technique; procedure, shortened: as §1
[10] = target: T1, Quinolone resistance protein NorA (Staphylococcus aureus); assay: Inhibition of NorA deficient Staphylococcus aureus K1902 assessed as fold reduction of ciprofloxacin MIC at 12.5 ug/mL by microdilution technique
Staphylococcus aureus [11] = assay: Antibacterial activity against norA expressing Staphylococcus aureus K1902 by microdilution technique
Staphylococcus aureus [12] = assay: Antibacterial activity against norA deficient Staphylococcus aureus K2378 by microdilution technique
Staphylococcus aureus [13] = assay: microbe, parasite or virus in culture; conditions: ATCC 25923

SMILES: CN(C)CCCN1c2ccccc2Sc2ccc(Cl)cc21 [CHLORPROMAZINE]
- MIC (Staphylococcus aureus [1]): 128 µg/mL (≈ 401 µM)
- inhibition [2]: 81%
- logP [3]: 5.2
- fold change (FC) [4]: 8
- fold change (FC) [5]: > 4

SMILES: FC(F)(F)c1ccc2c(c1)N=C(c1ccccc1)CS2
- MIC (Staphylococcus aureus [1]): 32 µg/mL (≈ 109 µM)
- inhibition [2]: 8.4%
- Activity (Staphylococcus aureus [6]): inactive
- fold change (FC) [7]: 2
- fold change (FC) [8]: 4
- fold change (FC) [9]: 16
- fold change (FC) [4]: 16

SMILES: CCCOc1ccc(C2=CSc3ccccc3N2C)cc1
- MIC (Staphylococcus aureus [1]): > 512 µg/mL
- inhibition [2]: 0%
- Activity (Staphylococcus aureus [6]): inactive
- fold change (FC) [4]: 4

SMILES: Clc1ccc(C2=Nc3ccccc3SC2)cc1
- MIC (Staphylococcus aureus [1]): 64 µg/mL (≈ 246 µM)
- fold change (FC) [7]: 4
- fold change (FC) [4]: 4
- fold change (FC) [5]: 4

SMILES: O=S1(=O)C=C(c2ccccc2)Nc2ccccc21
- MIC (Staphylococcus aureus [1]): 128 µg/mL (≈ 497 µM)
- fold change (FC) [7]: 2
- fold change (FC) [4]: 2

SMILES: COc1cc(C2=Nc3ccccc3SC2)cc(OC)c1OC
- MIC (Staphylococcus aureus [1]): 32 µg/mL (≈ 101 µM)
- inhibition [2]: 23.6%
- Activity (Staphylococcus aureus [6]): inactive
- fold change (FC) [7]: 4
- fold change (FC) [8]: 2
- fold change (FC) [9]: 4
- fold change (FC) [4]: 16

SMILES: COc1ccc(C2=Nc3cc(C(F)(F)F)ccc3SC2)cc1
- MIC (Staphylococcus aureus [1]): 64 µg/mL (≈ 198 µM)
- fold change (FC) [7]: 2
- fold change (FC) [4]: 8

SMILES: COc1cccc(C2=Nc3ccccc3SC2)c1
- MIC (Staphylococcus aureus [1]): 64 µg/mL (≈ 251 µM)
- fold change (FC) [7]: 4
- fold change (FC) [4]: 8

SMILES: O=[N+]([O-])c1ccc(C2=Nc3cc(C(F)(F)F)ccc3SC2)cc1
- MIC (Staphylococcus aureus [1]): 32 µg/mL (≈ 94.6 µM)
- inhibition [2]: 69.7%
- Activity (Staphylococcus aureus [6]): inactive
- logP [3]: 3.9
- fold change (FC) [7]: > 8
- fold change (FC) [8]: 8
- fold change (FC) [9]: 16
- fold change (FC) [4]: > 32
- fold change (FC) [5]: 2
- fold change (FC) [10]: 2

SMILES: COc1ccc(C2=Nc3ccccc3SC2)cc1OC
- MIC (Staphylococcus aureus [1]): 128 µg/mL (≈ 449 µM)
- inhibition [2]: 22.8%
- Activity (Staphylococcus aureus [6]): inactive
- fold change (FC) [7]: 4
- fold change (FC) [8]: 2
- fold change (FC) [9]: 4
- fold change (FC) [4]: 16
- fold change (FC) [5]: 2

SMILES: CCCOc1ccc(C2=Nc3ccccc3SC2)cc1
- MIC (Staphylococcus aureus [1]): 128 µg/mL (≈ 452 µM)
- inhibition [2]: 84.7%
- Activity (Staphylococcus aureus [6]): inactive
- logP [3]: 4
- fold change (FC) [7]: > 8
- fold change (FC) [4]: 4

SMILES: O=[N+]([O-])c1ccc(C2=Nc3ccccc3SC2)cc1
- MIC (Staphylococcus aureus [1]): > 128 µg/mL
- inhibition [2]: 19.6%
- Activity (Staphylococcus aureus [6]): inactive
- fold change (FC) [7]: 2
- fold change (FC) [4]: 2

SMILES: COc1ccccc1C1=Nc2ccccc2SC1
- MIC (Staphylococcus aureus [1]): 64 µg/mL (≈ 251 µM)
- inhibition [2]: 0%
- Activity (Staphylococcus aureus [6]): inactive
- logP [3]: 2.9
- fold change (FC) [7]: 4
- fold change (FC) [4]: 8

SMILES: Fc1ccc(C2=Nc3ccccc3SC2)cc1
- MIC (Staphylococcus aureus [1]): 64 µg/mL (≈ 263 µM)
- inhibition [2]: 0%
- Activity (Staphylococcus aureus [6]): inactive
- logP [3]: 3.2
- fold change (FC) [7]: 4
- fold change (FC) [8]: 2
- fold change (FC) [9]: 2
- fold change (FC) [4]: 16
- fold change (FC) [5]: 2

SMILES: O=C(O)c1cn(C2CC2)c2cc(N3CCNCC3)c(F)cc2c1=O [CIPROFLOXACIN]
- MIC (Staphylococcus aureus [11]): 0.12 µg/mL (≈ 0.362 µM)
- MIC (Staphylococcus aureus [12]): 2 µg/mL (≈ 6.04 µM)
- MIC (Staphylococcus aureus [13]): 0.5 µg/mL (≈ 1.51 µM)

SMILES: COc1ccc(C2CSc3ccccc3N2)cc1 (configuration not stated)
- MIC (Staphylococcus aureus [1]): > 128 µg/mL
- inhibition [2]: 10.4%
- Activity (Staphylococcus aureus [6]): inactive
- fold change (FC) [7]: 2
- fold change (FC) [8]: 4
- fold change (FC) [9]: 4
- fold change (FC) [4]: 8

SMILES: O=S1(=O)C=C(c2ccc(Cl)cc2)Nc2ccccc21
- MIC (Staphylococcus aureus [1]): 128 µg/mL (≈ 439 µM)
- fold change (FC) [7]: 4
- fold change (FC) [4]: 2

SMILES: CC(C)CCOc1ccc(C2=Nc3ccccc3SC2)cc1
- MIC (Staphylococcus aureus [1]): > 128 µg/mL
- inhibition [2]: 16.9%
- Activity (Staphylococcus aureus [6]): inactive
- fold change (FC) [7]: 4
- fold change (FC) [4]: 2

SMILES: COc1ccc(C2=Nc3ccccc3SC2)cc1
- MIC (Staphylococcus aureus [1]): > 512 µg/mL
- inhibition [2]: 19.5%
- Activity (Staphylococcus aureus [6]): inactive
- logP [3]: 3.1
- fold change (FC) [7]: > 8
- fold change (FC) [8]: 2
- fold change (FC) [9]: 4
- fold change (FC) [4]: 16

- MIC (Staphylococcus aureus [1]): > 512 µg/mL
- inhibition [2]: 0%
- logP [3]: 3
- fold change (FC) [7]: 8
SMILES: c1ccc(C2=Nc3ccccc3SC2)cc1
- Activity (Staphylococcus aureus [6]): inactive

- MIC (Staphylococcus aureus [1]): 64 µg/mL (≈ 267 µM)
- fold change (FC) [7]: 4
- fold change (FC) [5]: 8
SMILES: Cc1ccc(C2=Nc3ccccc3SC2)cc1

SMILES: CSc1ccc(C2CSc3ccccc3N2)cc1 (configuration not stated)
- MIC (Staphylococcus aureus [1]): > 128 µg/mL
- inhibition [2]: 28.2%
- Activity (Staphylococcus aureus [6]): inactive
- logP [3]: 4.5
- fold change (FC) [7]: > 8
- fold change (FC) [8]: 8
- fold change (FC) [9]: 8
- fold change (FC) [4]: 16

SMILES: COC(=O)[C@H]1[C@H]2C[C@@H]3c4[nH]c5cc(OC)ccc5c4CCN3C[C@H]2C[C@@H](OC(=O)c2cc(OC)c(OC)c(OC)c2)[C@@H]1OC [RESERPINE]
- MIC (Staphylococcus aureus [1]): 128 µg/mL (≈ 210 µM)
- logP [3]: 4
- fold change (FC) [7]: 2
- fold change (FC) [4]: 4
- fold change (FC) [5]: 2
